Assay results reported in ChEMBL document CHEMBL5712092, “NeuroD1 Dictates Tumor Cell Differentiation in Medulloblastoma” (Cell Rep, 2020).
Active and inactive are the calls of the source. The calls are words filed in the database; no cut-off is given here.

What was measured:
Medulloblastoma cell [1] = test: Antitumor activity in human medulloblastoma cells xenografted in CB17/SCID mouse assessed as decrease in Ki67+ cells at 100 mg/kg po, administered once a day by immunocytochemistry analysis; format: functional, organism-based
Medulloblastoma cell [2] = test: Induction of cell differentiation activity in human medulloblastoma cells xenografted in CB17/SCID mouse assessed as increase in NeuN expression at 100 mg/kg po, administered once a day by immunocytochemistry analysis; format: functional, organism-based
[3] = Toxicity in CB17/SCID mouse xenografted with human medulloblastoma cells asessed as body weight loss at 50 mg/kg po, administered once a day; format: organism-based; details: in vivo
Medulloblastoma cell [4] = test: Antiproliferative activity in human medulloblastoma cell assessed as decrease in BrdU+ cells at 1 uM after 48 hrs by immunocytochemistry analysis relative to vehicle control; format: functional, cell-based
How it was run: (§1)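 Cultured MB cells were exposed to inhibitor at 1 μM for 48 h, with DMSO as the vehicle control. Cells were pulsed with BrdU for 2 h, then immunostained for BrdU (proliferation) or p27/Kip1 (differentiation), with DAPI nuclear counterstain. Read-out was the percentage of positive cells.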

Medulloblastoma cell [5] = test: Antitumor activity in human medulloblastoma cells xenografted in CB17/SCID mouse assessed as decrease in Ki67+ cells at 50 mg/kg po, administered once a day by immunocytochemistry analysis; format: functional, organism-based
Medulloblastoma cell [6] = test: Increase of apoptosis in human medulloblastoma cells xenografted in CB17/SCID mouse assessed as cleaved caspase-3 expression at 100 mg/kg po, administered once a day by immunocytochemistry analysis; format: functional, organism-based
Medulloblastoma cell [7] = test: Antitumor activity in human medulloblastoma cells xenografted in CB17/SCID mouse at 100 mg/kg po, administered once a day; format: functional, organism-based
Medulloblastoma cell [8] = test: Induction of cell differentiation activity in human medulloblastoma cell assessed as increase in p27/Kip1+ cells at 1 uM after 48 hrs by immunocytochemistry analysis; format: functional, cell-based; how it was run: as §1
Medulloblastoma cell [9] = test: Antitumor activity in human medulloblastoma cells xenografted in CB17/SCID mouse at 50 mg/kg po, administered once a day; format: functional, organism-based
Medulloblastoma cell [10] = test: Antitumor activity in human medulloblastoma cells xenografted in CB17/SCID mouse assessed as increase in NeuroD1 expression at 100 mg/kg po, administered once a day by Western blot analysis; format: functional, organism-based
Medulloblastoma cell [11] = test: Increase of apoptosis in human medulloblastoma cells xenografted in CB17/SCID mouse assessed as cleaved caspase-3 expression at 50 mg/kg po, administered once a day by immunocytochemistry analysis; format: functional, organism-based
[12] = Toxicity in CB17/SCID mouse xenografted with human medulloblastoma cells asessed as body weight loss at 100 mg/kg po, administered once a day; format: organism-based; details: in vivo
[13] = tested on: Cerebellar granule neurone; test: Antiproliferative activity in wild-type mouse SmoA1-expressing cerebellar granule neurone cells at P7 at 2 uM for 48h by immunocytochemistry analysis; format: functional, cell-based
How it was run: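 Cerebellar granule neuron precursors from wild-type pups were infected with SmoA1-GFP lentivirus. 48 h after infection they were treated with inhibitor at 2 μM for 48 h, with DMSO as control. Proliferation was scored as the percentage of EdU+ cells among infected cells by immunostaining.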

Medulloblastoma cell [14] = test: Antiproliferative activity in Ptch1-deficient mouse medulloblastoma cell after 48 hrs by CCK-8 assay; format: functional, cell-based
How it was run: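 MB cells from tumors of 30-week-old Ptch1+/− mice, dissociated by papain digestion and purified on a 35%/65% Percoll gradient. Cells were treated with a range of inhibitor concentrations for 48 h and viability was read by CCK8 assay. IC50 was taken as the concentration giving 50% inhibition of viability.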

Medulloblastoma cell [15] = test: Upregulation in NeuroD1 protein expression in human medulloblastoma cell by Western blot analysis; format: functional, cell-based
Medulloblastoma cell [16] = test: Induction of cell differentiation activity in human medulloblastoma cells xenografted in CB17/SCID mouse assessed as increase in NeuN expression at 50 mg/kg po, administered once a day by immunocytochemistry analysis; format: functional, organism-based
Mus musculus = test: Antitumor activity in human medulloblastoma cells xenografted in CB17/SCID mouse assessed as increase in NeuroD1 expression at 50 mg/kg po, administered once a day by Western blot analysis; format: functional, organism-based

| Compound | Activity (Medulloblastoma cell [1]) | Activity (Medulloblastoma cell [2]) | Activity [3] | Activity (Medulloblastoma cell [4]) | Activity (Medulloblastoma cell [5]) | Activity (Medulloblastoma cell [6]) | Activity (Medulloblastoma cell [7]) | Activity (Medulloblastoma cell [8]) | Activity (Medulloblastoma cell [9]) | Activity (Medulloblastoma cell [10]) | Activity (Medulloblastoma cell [11]) | Activity [12] | Activity [13] | IC50 (Medulloblastoma cell [14]) [µM] | Activity (Medulloblastoma cell [15]) | Activity (Medulloblastoma cell [16]) | Activity (Mus musculus) |
| --- | --- | --- | --- | --- | --- | --- | --- | --- | --- | --- | --- | --- | --- | --- | --- | --- | --- |
| CCN(c1cc(-c2ccc(CN3CCOCC3)cc2)cc(C(=O)NCc2c(C)cc(C)[nH]c2=O)c1C)C1CCOCC1 [TAZEMETOSTAT] | Active | Active | Non-Toxic | Active | Active | Active | Active | Active | Active | Active | Active | Non-Toxic | Active | 8.74 | Active | Active | Active |
| CCCc1cc(C)[nH]c(=O)c1CNC(=O)c1cc(-c2ccc(N3CCN(C(C)C)CC3)nc2)cc2c1cnn2C(C)C | Active | Active | Non-Toxic | Active | Active | Active | Active | Active | Active | Active | Active | Non-Toxic | Active | 2.08 | Active | Active | Active |
| CC[C@H](C)n1cc(C)c2c(C(=O)NCc3c(C)cc(C)[nH]c3=O)cc(-c3ccc(N4CCNCC4)nc3)cc21 [GSK2816126] | Active | Active | Non-Toxic | Active | Active | Active | Active | Active | Active | Active | Active | Non-Toxic | Active | 4.64 | Active | Active | Active |
